Assay results from PMC9357092 (Clinical Cancer Research, 2022).
Values joined by “and” are separate entries in the source; they are usually repeats but may differ in a detail not shown here. Identical values can stand only once. Like-named read-outs stand apart in the source and are kept apart here.

How the values were obtained:
[1] = cited from earlier work; for Observed CSF concentration (mean) / Observed CSF Kp,uu, geometric mean: 13 patients; for Observed CSF concentration (mean): 300 mg twice daily with trastuzumab and capecitabine, 2-5 hours postdosing
[2] = set-up: species or system human; conditions: IVIVE predicted
[3] = In vitro metabolism in pooled human intestine microsomes; format: in vitro ADME
Summary of the method: (§1)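 Test compound (0.5 to 50 μmol/L) incubated with pooled human microsomes (0.4 mg/mL) at 37°C for 30 minutes. Overall drug disappearance velocity plotted against initial concentration and fitted to the Michaelis–Menten equation by nonlinear regression. Intrinsic clearance was taken as Vmax/Km.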

[4] = Bidirectional transwell permeability, parental MDCKII monolayer; format: in vitro ADME; conditions: dog, MDCK, pH 7.4, Intrinsic passive transcellular permeability (Papp,A-B/λ), unbound and unionized drug
[5] = Binding to human plasma proteins; format: in vitro ADME; conditions: pooled human plasma
[6] = Whole-body-4Brain PBPK model simulation of plasma and CNS pharmacokinetics; set-up: species or system human; conditions: PBPK input; for fa: assigned based on observed data; for Ka: first-order absorption rate constant; for Ka / Lag time: observed
[7] = system: HER2-positive breast cancer; conditions: cited from earlier work; for Cumulative incidence of intervention for CNS metastases: NALA phase III, each drug plus capecitabine, P = 0.043; for CNS objective response rate, monotherapy: pretreated HER2-positive breast cancer patients with progressive brain metastases
HER2 kinase = conditions: read-out: IC50 for inhibition of HER2 kinase; ADP-Glo assay; cited from earlier work
[8] = Observed clinical plasma, CSF and brain metastasis pharmacokinetics in patients; format: in vivo, human
[9] = In vitro metabolism in pooled human liver microsomes; format: in vitro ADME
Summary of the method: as §1

[10] = Blood-to-plasma partition ratio; format: in vitro ADME; conditions: blood and plasma
[11] = Binding to human brain tissue; format: in vitro ADME; conditions: pooled human brain tissue

Row | Structure (SMILES) | Ratio of BBB passive clearance (PSB) to active efflux clearance (CLefflux,BBB) [2] | microsomal CLint [3] | Papp A→B at 1 h, 1 μmol/L [4] | fraction unbound [5] | fa [6] | Ka [6] | Lag time [6] | Cumulative incidence of intervention for CNS metastases [7] | CNS objective response rate, monotherapy [7] | IC50 (HER2 kinase) | microsomal CLint [9] | blood plasma ratio [10] | fraction unbound [11] | further results
1 | CCOc1cc2ncc(C#N)c(Nc3ccc(OCc4ccccn4)c(Cl)c3)c2cc1NC(=O)/C=C/CN(C)C [neratinib] | […] | 24.6 µL/min/mg | […] | […] | 0.2 | 0.25 | 0.8 h | 22.8% | 8% | […] | 39 µL/min/mg | […] | 0.004 | Observed total plasma concentration ([1]; 2 patients, 240 mg once daily): […]; Disease-free survival vs placebo, HR ([7]; ExteNET, 240 mg once daily, 1 year, 95% CI 0.46-0.84): 0.63; Cumulative incidence of CNS metastases vs placebo ([7]; ExteNET, 240 mg once daily, 1 year): no statistically significant difference; Time to CNS metastases, hazard ratio ([7]; NEfERT-T, neratinib plus paclitaxel vs trastuzumab plus paclitaxel, 95% CI 0.26-0.78): […]; Incidence of symptomatic or progressive CNS recurrence ([7]; NEfERT-T, neratinib plus paclitaxel vs trastuzumab plus paclitaxel): 8.3%; Unbound plasma concentration corresponding to observed total ([8]; 2 patients, assuming fraction unbound in plasma 0.007, data of ref 28): 0.43 nM and 0.67 nM
2 | Cc1cc(Nc2ncnc3ccc(NC4=NC(C)(C)CO4)cc23)ccc1Oc1ccn2ncnc2c1 [tucatinib] | 0.83 | 4.5 µL/min/mg | 13.3 ×10⁻⁶ cm/s | 0.03 | 0.5 | 0.8 | 0.6 h |  |  | 6.9 nM | 41.8 µL/min/mg | 0.93 | 0.015 | Observed CSF concentration (mean) ([1]; cycle 1 day 1): 10.9 nmol/L; Observed CSF concentration (mean) ([1]; cycle 2 day 1): 21.6 nmol/L; Observed CSF Kp,uu, geometric mean ([1]; cycle 1 day 1): 0.51; Observed CSF Kp,uu, geometric mean ([1]; cycle 2 day 1): 0.76; Risk of intracranial progression or death, HR ([7]; HER2CLIMB, tucatinib added to trastuzumab and capecitabine, 95% CI 0.22-0.48): 0.32; Risk of death, HR ([7]; HER2CLIMB, tucatinib added to trastuzumab and capecitabine, 95% CI 0.40-0.85): 0.58
3 | CS(=O)(=O)CCNCc1ccc(-c2ccc3ncnc(Nc4ccc(OCc5cccc(F)c5)c(Cl)c4)c3c2)o1 [lapatinib] |  | 5.66 µL/min/mg | 4.14 ×10⁻⁶ cm/s | 0.014 |  |  |  | 29.2% | 6% |  | 22.8 µL/min/mg |  | 0.0004 | CNS response rate, combined with stereotactic radiosurgery [7]: 75%; CNS response rate, combined with whole-brain radiation therapy [7]: 79%; Estimated CSF Kp,uu from observed data ([8]; two patients, assuming fraction unbound in plasma 0.014, data of ref 27): 0.092
